Bioassay records as filed in PubChem.
DUSP1 inh: human dual specificity phosphatase 1 inhibition; P28562; recombinant MKP-1, OMFP hydrolysis fluorescence; inhibition, %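 (compounds tested at a single concentration somewhere between 10 and 100 µM)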; 65,000 tested, 0.15% active;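 active means inhibition above about 50%, limit read from the data; inconclusive means inhibition over screen mean plus 3 SD, below that limit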
HEK293 NFkB inh: lowers PMA/ionomycin-induced NF-kB signal in HEK293 cells | HEK-293 NF-kB luciferase reporter, luminescence | inhibition, % at 3 µM | AID 465 | 62,000 tested, 0.21% active;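 active means inhibition above the mean of all tested compounds plus 3 SD, cut at about 40% in these data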
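Material: HEK-293 cells with stable firefly luciferase reporter driven by four HIV NF-kB elements / Also added: PMA plus ionomycin mix as NF-kB-activating stimulus / Compound dosing: 3 µM once, 0.30% DMSO / Times: 1 h pretreatment, 16 h stimulation, 37 °C / Signal: luminescence / Evaluation: per-plate % inhibition versus controls / Benchmarks: DMSO and 10 µM reference inhibitor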
HER2 expr 66K: lowers expression of human Her2 kinase. P04626. SKBR-3 HER2 protein level, AlphaScreen, 18-24 h; hits give low values. HER2 level % of control, % at 10 µM. 65,000 tested, 0.69% active. AID 645;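 active means HER2 level under 5% of the carrier-only control; inconclusive means no clear call, values can overlap the other calls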;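 further: lower value means stronger loss of Her2 protein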
M1 antagonist: blocks the rat M1 muscarinic receptor response to acetylcholine; P08482; CHO-M1 cells, Fluo-4 calcium, ACh EC80 antagonist mode; hits give low values; B-score at 10 µM; 64,000 tested, 3.4% active; AID 628;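 active means calcium fluorescence response, raw or row-and-column corrected B-score, differing from the plate sample mean either way at a set confidence level, mostly lower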
M1 ag: activates the M1 muscarinic receptor | CHO-M1 cells, Fluo-4 calcium fluorescence, agonist mode; hits give high values | AID 626 | B-score at 10 µM | 64,000 tested, 3% active;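 active means fluorescence rise, raw or as B-score row- and column-corrected plate score, outside the 99.7% band of its plate's samples, either direction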
Cdc25B block: human M-phase inducer phosphatase 2 inhibition; 65,000 tested, 0.1% active; recombinant Cdc25B, OMFP fluorescence Ex485/Em525; inhibition, %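 (compounds tested at 10 µM final in the well)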; P30305; in the data active means inhibition above about 50%
Target sequence (P30305 whole entry, looked up): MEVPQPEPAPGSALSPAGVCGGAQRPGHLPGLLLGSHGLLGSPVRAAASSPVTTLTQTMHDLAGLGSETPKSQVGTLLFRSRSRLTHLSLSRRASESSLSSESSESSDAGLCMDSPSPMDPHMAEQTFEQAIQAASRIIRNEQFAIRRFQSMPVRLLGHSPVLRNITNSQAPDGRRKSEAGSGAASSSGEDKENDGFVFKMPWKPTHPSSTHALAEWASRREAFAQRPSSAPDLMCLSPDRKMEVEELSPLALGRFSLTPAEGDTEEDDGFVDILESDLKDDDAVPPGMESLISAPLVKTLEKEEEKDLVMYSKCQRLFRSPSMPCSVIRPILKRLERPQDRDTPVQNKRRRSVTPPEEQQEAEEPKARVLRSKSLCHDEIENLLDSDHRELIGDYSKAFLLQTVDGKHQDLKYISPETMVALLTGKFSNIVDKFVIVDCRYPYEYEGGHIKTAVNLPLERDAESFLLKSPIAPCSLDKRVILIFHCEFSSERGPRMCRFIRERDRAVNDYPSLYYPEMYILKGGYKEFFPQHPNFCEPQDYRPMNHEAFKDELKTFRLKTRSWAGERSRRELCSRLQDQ
M1 antag confirm: M1 muscarinic receptor (rat) antagonism, confirmed; 1,700 tested, 43% active; CHO-M1 cells, Fluo-4 calcium, ACh EC80 antagonism; hits give low values; calcium response (max-min fluorescence) at 10 µM; shares compounds with M1 antagonist; AID 677;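 active means calcium response below the same-plate mean of wells given acetylcholine alone at its 80%-effect dose, minus 3 SD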
mGluR4 antag: selectivity test for M1 antagonists: human mGluR4 receptor; AID 678; fluorescence response (max-min) at 10 µM; 1,700 tested, 0.9% active; shares compounds with M1 antagonist; CHO-mGluR4 calcium flux, Fluo-4 fluorescence, glutamate EC80; hits give low values;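 active means fluorescence response below the plate's average for near-maximal glutamate wells, less 3 SD of those wells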;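 further: raw unnormalized fluorescence span taken in the window right after glutamate addition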
Hits are given with their value; n = inactive; u = inconclusive; x = no result shown. Most compounds without a hit are left out; they make up all but 6.8% or so of the library.

SMILES	DUSP1 inh	HEK293 NFkB inh	HER2 expr 66K	M1 antagonist	M1 ag	Cdc25B block	M1 antag confirm	mGluR4 antag
O=C(NCCc1ccc(Cl)cc1)C1CCC(=O)N1C1CCCC1 (configuration not stated)	n	n	n	n	n	n	x	x
CC(C)N(CCCNC(=O)C1CCN(S(=O)(=O)N2CCOCC2)CC1)Cc1ccccc1	n	n	n	-3.8	n	n	n	n
Cc1ccc(C)c(N2C(=O)CC(N3CCN(Cc4ccc5c(c4)OCO5)CC3)C2=O)c1 (configuration not stated)	n	n	n	-2.9	n	n	542	n
Cc1ccc(NC(=O)COC(=O)c2ccn(C)n2)cc1	n	n	n	n	n	n	x	x
O=C(O)CC(c1ccc(Cl)cc1)n1cccc1 (configuration not stated)	n	n	n	n	n	n	x	x
CCn1c(SCC(=O)Nc2cccc(C)c2)nc2c(c1=O)SC(C)C2 (configuration not stated)	n	n	n	n	n	n	x	x
CN(CCC#N)CC(=O)Nc1ccc(NC(=O)CN(C)CCC#N)cc1	n	n	n	-14	n	n	n	n
CCOc1ccc(CCNC(=O)CN2CCN(Cc3ccccc3C)C2=O)cc1OCC	n	n	n	n	n	n	x	x
Cc1ccc(C(=O)CC2(O)C(=O)N(C)c3ccc(Br)cc32)c(C)c1 (configuration not stated)	n	n	n	-2.2	n	n	n	n
CC(OC(=O)C1CCN(S(=O)(=O)c2ccccc2)CC1)C(=O)Nc1ncc(Cl)cc1Cl (configuration not stated)	n	n	n	-1.3	n	n	n	n
CC(C)=CCC/C(C)=C/CCC(C)NCCN1CCNCC1 (configuration not stated)	n	n	n	-6.6	n	n	390	n
CCOC(=O)N1CCC(NS(=O)(=O)c2ccc3c(c2)C(C)(C)C(=O)N3C)CC1	n	n	n	-17	n	n	n	n
CC(OC(=O)CCCN1C(=O)c2ccccc2C1=O)C(=O)Nc1ncc(Cl)cc1Cl (configuration not stated)	n	n	n	n	n	n	x	x
CCOC(=O)N1CCC(NC(=O)CN2C(=O)C(CC)Oc3ccc(C)cc32)CC1 (configuration not stated)	n	n	n	-5.7	n	n	n	n
C=CCc1ccc(OCCCCCN2CCOCC2)c(OC)c1	n	n	n	-7	n	n	102	n
O=C(CN1CCCC1)Nc1ccc(NC(=O)Nc2ccccc2Cl)cc1	n	n	n	-1.7	n	n	n	n
CCOC(=O)N1CCN(C(=O)c2ccc3c(=O)n(CCc4ccccc4)c(=S)[nH]c3c2)CC1	n	n	n	n	n	n	x	x
O=c1c2nnn(Cc3ccccc3)c2ncn1C/C=C/c1ccccc1	n	n	n	n	n	n	x	x
CCN1CCN(Cc2c(OC)ccc3ccccc23)CC1	n	n	n	-3	n	n	n	n
O=c1c2c3c(sc2nc2n1CCC2)CCC3	n	n	n	n	n	n	x	x
O=S(=O)(NCCSc1nnnn1-c1ccccc1)c1cccs1	n	n	n	n	n	n	x	x
Nc1c(-c2ccc(Cl)cc2)nnn1-c1ccccc1	n	n	n	-3.2	n	n	n	n
CC(C)(C)OC(=O)N1CC=C2C(C#N)=C(N)C(C#N)(C#N)[C@H](c3cccnc3)[C@H]2C1	n	x	n	n	n	n	x	x
Cn1c(CCN2CCCCC2)nc2cc(NS(=O)(=O)c3ccc(Cl)cc3)ccc21	n	n	n	-3.1	n	n	305	n
Cc1ccc2nc(N3CCN(C(=O)c4cccs4)CC3)c(C#N)cc2c1	n	n	n	-2.3	n	n	n	n
SMILES	DUSP1 inh	HEK293 NFkB inh	HER2 expr 66K	M1 antagonist	M1 ag	Cdc25B block	M1 antag confirm	mGluR4 antag
Clc1ccc(OCc2nnc(SCCN3CCCCC3)n2Cc2ccco2)cc1	n	n	n	-13	n	n	21	n
O=c1c2ccccc2nnn1CSc1nnc(C2COc3ccccc3O2)n1-c1ccccc1 (configuration not stated)	n	n	n	-2.4	n	n	n	159
Cn1c(CCN2CCCCC2)nc2cc(NC(=O)C3CCCCC3)ccc21	n	n	n	-3.8	n	n	408	n
CC1CCN(CCc2nc3cc(NC(=O)Nc4ccccc4)ccc3n2C)CC1	u	n	n	-10	n	n	302	n
O=C(c1ccc2c3c(cccc13)CC2)N1CCN(c2ncccn2)CC1	n	n	n	n	n	n	x	x
CN(C)S(=O)(=O)c1ccc(C(=O)OCC(=O)NC(=O)NCc2ccccc2)cc1	n	n	n	n	n	n	x	x
Cn1c(O)c(C=Nc2ccc(Cc3ccncc3)cc2)c(=O)n(C)c1=O	n	x	n	n	n	n	x	x
COc1ccc(C2C(C(N)=O)=C(C)Nc3nc(-c4ccccc4Cl)nn32)c(OC)c1 (configuration not stated)	n	n	n	n	n	n	x	x
Cc1sc2ncn(CC(=O)NCCCC(=O)N3CCN(c4ncccn4)CC3)c(=O)c2c1C	n	n	n	n	n	n	x	x
CCOC(=O)c1ccc(NC(=O)NCCN2CCCCC2)cc1	n	n	n	-3.4	n	n	n	n
Cc1ccc2c(CN3CCN(Cc4ccc5c(c4)OCO5)CC3)cc(=O)oc2c1C	n	n	n	-2.3	n	n	475	n
Cc1cc(OCCNCCO)cc(C)c1Cl	n	n	n	n	n	n	x	x
O=C(CN1CCCC1)N1c2ccccc2Sc2ccccc21	n	n	n	-19	n	n	n	n
COc1cccc(C(=O)Nc2cc(=O)n(C)c(=O)n2C)c1OC	n	n	n	-3.8	n	n	n	n
COC(=O)c1oc2c(c1C)C1(CCC2)SCCS1	n	n	n	-6.8	n	n	259	n
Cc1ccc(-c2cc(C(=O)NCc3ccc4c(c3)OCO4)[nH]n2)c(O)c1C	n	n	n	-1.6	n	n	n	n
Cc1csc(=Nc2ccc(S(=O)(=O)N3CCOCC3)cc2)n1Cc1ccco1	n	n	n	n	n	n	x	x
O=C(Nc1ccc(S(=O)(=O)N2CCCc3ccccc32)cc1)C1CCCO1 (configuration not stated)	n	n	n	-9.7	n	n	29	n
O=c1c2cc(-c3ccccc3)sc2ncn1/N=C/c1ccco1	n	n	n	n	n	n	x	x
Cc1ccc(NC(=O)C2CCCN2S(=O)(=O)c2cccc3cccnc23)cc1F (configuration not stated)	n	n	n	n	n	n	x	x
Nc1nc2ccccc2n1/N=C/c1ccc(Br)cc1	n	n	n	-6.7	n	n	n	n
Cc1cc(C)n(-c2nc3ccccc3nc2N2CCCCCC2)n1	n	n	n	n	n	n	x	x
Cc1cc(O)c(-c2cc(C(=O)NCc3ccc4c(c3)OCO4)[nH]n2)cc1C	n	n	n	n	n	n	x	x
